Assays:
[1] = folding enthalpy; higher = less favourable; fluorescence melt of hairpins on a sequencing array, two-state fit; conditions: sodium 0.088 M
How it was run: (§1)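 Cy3 signals were normalised both to pre-quench Cy3 and to control constructs. They came from library hairpins carrying annealed Cy3 and quencher oligos on a sequenced MiSeq flow cell, imaged in 50 mM Na-HEPES pH 8.0, 25 mM NaCl, in 2.5 °C steps up to 60 °C. Bootstrapped two-state fits gave melting temperature and folding enthalpy, and four replicates were combined by inverse variance. Fitted temperatures were then raised by 9.35 °C to match UV melts.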

[2] = melting temperature; fluorescence melt of hairpins on a sequencing array, two-state fit, raised by 9.35 °C to match UV melts; conditions: sodium 0.088 M
How it was run: as §1

Row | Sequence | folding enthalpy [1] [kcal/mol] | Tm [2] [°C]
1 | GCGACAGCGAAAGCTCGC (((..(((....)))))) | -14.6 | 46.7
2 | GATCAATGACTTGATC ((((((....)))))) | -29.1 | 39.7
3 | GGAGTAGAAATACTCC ((((((....)))))) | -32.6 | 52
4 | GGGATGACGAAAGTCCCC (((..(((....)))))) | -18.4 | 42.9
5 | GGCTGAGCGAAAGCTGCC (((..(((....)))))) | -20 | 51.6
6 | CGGCAGCGGAAACGCCCG (((..(((....)))))) | -21.7 | 47
7 | GTAGGCCGAAAGGCGTAC (((.(((....))).))) | -26.5 | 62.4
8 | GCTTGGCGAAAGCAAAGC ((((.((....)).)))) | -36.5 | 63.7
9 | GTCTAGGGAAACCCAGAC ((((.((....)).)))) | -30.1 | 40.9
10 | GCCTCCGAAAGGATGGGC ((((((....)))..))) | -41.9 | 50
11 | GGTGCCGGAAACGGCATC (.(((((....))))).) | -15.1 | 62.4
12 | GTGGACCGAAAGGTGCAC (((.(((....))).))) | -24.7 | 67.3
13 | GTCGTCCGAAAGGAGGAC (((.(((....))).))) | -40.2 | 62
14 | GATCATCGCATGATC ((((((...)))))) | -31.4 | 49.6
15 | GATCTCATTGGAGATC ((((((....)))))) | -38.7 | 52.2
16 | GCGGTGCGAAAGCAGAGC ((..(((....)))..)) | -33 | 63.5
17 | CGGCCGGAAACGGGACCG ((((((....)))..))) | -25.5 | 47.8
18 | GCGGCGCGAAAGCACTGC ((.(.((....)).).)) | -29 | 54.6
19 | GGTTGAGGAAACTCAATC (.(((((....))))).) | -28.3 | 43.4
20 | GCTTAGCGAAAGCCAGGC ((.(.((....)).).)) | -12.6 | 34.5
21 | GCTTAGCGAAAGCACAGC (((..((....))..))) | -15.8 | 38.6
22 | GAACGGCGAAAGCCCTTC (((.(((....))).))) | -12.4 | 32.8
23 | GGCATGGGAAACCGTGCC ((((.((....)).)))) | -33.2 | 62.7

Row | Sequence | folding enthalpy [1] [kcal/mol] | Tm [2] [°C]
24 | GTACTTGAAAAAGTAC ((((((....)))))) | -32.7 | 48.6
25 | GTGGAGAAATCCAC (((((....))))) | -25.7 | 49.3
26 | GTGTAGCGAAAGCTCAC (((.(((....)))))) | -23.2 | 51.8
27 | GGAACCGAAAGGTTGTCC ((((((....)))..))) | -11.5 | 36.1
28 | GGTTGACGAAAGTCGACC (((.(((....))).))) | -46.8 | 63
29 | GGTTGTGGAAACACAACC (((((((....))))))) | -42 | 66.3
30 | GTCACAGGAAACTATGAC ((((.((....)).)))) | -20.1 | 32
31 | GCTGCAACGAAAGTTAGC (((..(((....)))))) | -17.2 | 39.8
32 | GCACGGCGAAAGCAGAGC ((.(.((....)).).)) | -20 | 53
33 | GGTGCGGGAAACCGCGCC ((.((((....)))).)) | -31.3 | 68.7
34 | GCTCTCGAAAGAGAAAGC ((((((....)))..))) | -22.6 | 40
35 | GCTCATGGAAACATAAGC (((.(((....))).))) | -18.2 | 32
36 | GCTGGCGAAAGCCGTAGC ((((((....)))..))) | -13.9 | 58.9
37 | GACATGGGAAACTATGTC (((((.(....).))))) | -27.6 | 44.4
38 | GGCAGCACGAAAGTGGCC (((..(((....)))))) | -22.3 | 51
39 | GGCGACGAAAGTCGGGCC ((((((....)))..))) | -11 | 53.3
40 | GATCCGACACGGATC ((((((...)))))) | -35.6 | 59.1
41 | CGGGAGAAATCCCG (((((....))))) | -25.9 | 57.1
42 | GATCCCTACGGGGATC ((((((....)))))) | -39.4 | 62.1
43 | GAACGGGGAAACTCGTTC (((((.(....).))))) | -48.7 | 50.8
44 | GCGGAGCGAAAGCCCGGC ((.(.((....)).).)) | -10.5 | 53.5
45 | GCCAAGCGAAAGCTGTGC ((..(((....)))..)) | -17.4 | 46.4
46 | GTAAGTCGAAAGACTAC (((.(((....)))))) | -16.9 | 39.5

Row | Sequence | folding enthalpy [1] [kcal/mol] | Tm [2] [°C]
47 | GAACTGGGAAACCAGCTC ((.((((....)))).)) | -19.4 | 38.5
48 | CGCAAGCGGAAACGCGCG (((..(((....)))))) | -22 | 56.9
49 | GATCTTGGAAAAGATC ((((((....)))))) | -33 | 49
50 | AGAACCCGAAAGGCTTCT ((((.((....)).)))) | -17.7 | 33.6
51 | GGACCCGGAAACGGGCCC ((.((((....)))).)) | -19.2 | 59.6
52 | GTAATCGCGAAAGCGTAC (((..(((....)))))) | -6.16 | 26.7
53 | GTTTGCGAAAGCACAAC ((((((....))).))) | -17.1 | 41.1
54 | GCGAGGCGAAAGCGTAGC ((.(.((....)).).)) | -15.4 | 51
55 | GATCAGCTTGCTGATC ((((((....)))))) | -47.5 | 68.8
56 | GATCGCCGCTGCGATC ((((((....)))))) | -38.5 | 66.9
57 | GATCTTTTCGAAGATC ((((((....)))))) | -33.5 | 46.4
58 | GTGAAAGGAAACTTTCGC (.(((((....))))).) | -27.3 | 45.2
59 | GCCCACGAAAGTGCGGGC ((((((....)))..))) | -28.4 | 55
60 | GCATTGCGAAAGCAGGGC ((..(((....)))..)) | -20.7 | 51
61 | GCACGAGGAAACTTGTGC ((((.((....)).)))) | -43.5 | 54.5
62 | GTGGGTCGAAAGACTCAC (((.(((....))).))) | -40.4 | 59
63 | GGGGCGCCGAAAGGCCCC (((..(((....)))))) | -15 | 66.1
64 | GATCCGTCCCCGGATC ((((((....)))))) | -32.1 | 56.5
65 | GTCCACGAAAGTGGGGAC ((((((....)))..))) | -10.4 | 46.4
66 | GGATGTGAAAACATCC ((((((....)))))) | -38.3 | 58.5
67 | ATACGGAAACGTAT (((((....))))) | -21.8 | 43.5
68 | GGACCCGAAAGGGATTCC ((((((....)))..))) | -12.2 | 37.5
69 | GGCGCCGGAAACGACGCC ((((.((....)).)))) | -33.6 | 66.4

Row | Sequence | folding enthalpy [1] [kcal/mol] | Tm [2] [°C]
70 | CGGGTGCGGAAACGCCCG (((..(((....)))))) | -23.4 | 55.7
71 | GTTGCAGGAAACCACAAC ((((..(....)..)))) | -18.2 | 27.4
72 | GGCGCCGAAAGGCTGGCC ((((((....)))..))) | -22.3 | 62.3
73 | GATCAACCTCTTGATC ((((((....)))))) | -30.3 | 43.5
74 | GATCAGTTCTCTGATC ((((((....)))))) | -42.1 | 52.1
75 | GGTGCTACGAAAGTAACC (((..(((....)))))) | -13.5 | 29.1
76 | GGGAAACCGAAAGGTCCC (((..(((....)))))) | -19.7 | 46.6
77 | GATTCAGGAAACTGAGTC ((.((((....)))).)) | -31.1 | 38.5
78 | GTTTGCGCGAAAGCGAAC (((..(((....)))))) | -12 | 36.5
79 | GGCGCAGGAAACCACGCC ((((..(....)..)))) | -35.3 | 47.3
80 | GGAGATGCGAAAGCATCC (((..(((....)))))) | -8.76 | 46.6
81 | GGAAGCGAAAGCTCTTCC ((((((....)))..))) | -18.9 | 43
82 | GGCACTCGAAAGAGGCC (((.(((....)))))) | -21.5 | 57.8
83 | GGCCGAGGAAACTCAGCC (((.(((....))).))) | -32 | 46.4
84 | GAGCCGCGAAAGCGCTC (((.(((....)))))) | -16.7 | 58.9
85 | GGCTCTCGAAAGAGGCC (((.(((....)))))) | -43 | 56.9
86 | GCTGAGTCGAAAGACAGC (((..(((....)))))) | -20.8 | 44.5
87 | GTCGGAGGAAACTTCGGC (.((.((....)).)).) | -24.3 | 38.4
88 | GGAAATGAAAATTTCC ((((((....)))))) | -29.2 | 48.8
89 | GCCTGACGAAAGTCCGGC (((.(((....))).))) | -41.4 | 56.7
90 | GCATAGCGAAAGCTTTGC (((.(((....))).))) | -41.9 | 53.4
91 | GCCGGAGCGAAAGCTGGC (((..(((....)))))) | -21.6 | 55.4
92 | GTCGATCGAAAGATGGAC (((.(((....))).))) | -28.3 | 48.6

— the array DNA melting data of Ke et al. (doi:10.1101/2024.01.08.574731)
